# Bioassay records from PubChem.
# Hits are enriched below; roughly 2.3% of the tested compounds scored in any of these assays.
# Rtt109 Vps75: C. albicans Rtt109 histone acetyltransferase inhibition; inhibition, % at 34.9 µM; purified Rtt109/Vps75, ThioGlo CoA-SH fluorescence, 4 h; hit rate 0.16% among 330,000;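 active = inhibition of at least 50% in every replicate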
# Target sequence (Q5AAJ8 whole entry, looked up): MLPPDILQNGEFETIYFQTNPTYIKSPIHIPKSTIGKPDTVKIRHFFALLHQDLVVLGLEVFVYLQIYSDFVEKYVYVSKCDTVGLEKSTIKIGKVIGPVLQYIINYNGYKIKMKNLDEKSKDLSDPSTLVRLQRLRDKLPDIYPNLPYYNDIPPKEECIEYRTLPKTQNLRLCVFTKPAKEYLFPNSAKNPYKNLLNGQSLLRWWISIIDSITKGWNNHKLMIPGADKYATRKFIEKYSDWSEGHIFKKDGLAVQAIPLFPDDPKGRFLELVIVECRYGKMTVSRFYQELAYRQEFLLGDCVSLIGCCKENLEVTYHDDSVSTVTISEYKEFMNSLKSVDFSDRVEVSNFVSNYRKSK
# Glyco luc inh: blocks N-linked glycosylation in D54 reporter cells. D54 ERlucT glycosylation luciferase reporter, 24 h; percent of 100 nM tunicamycin response. reporter increase, % at 12.5 µM. hit rate 0.23% among 360,000;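 active = mean luciferase reporter signal, scaled so untreated is 0 and the glycosylation-blocking control 100, at or above a set limit in every replicate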;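 also: luciferase carries N-glycosylation sites so blocking glycosylation raises the light; 0% = median of neutral control wells and 100% = median of 100 nM tunicamycin wells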
# PAX8 reporter: inhibitors of PAX8 transcriptional activity in RMG-I cells | RMG-I TPO-luciferase reporter, SteadyGlo, 24 h | inhibition, % at 12.6 µM | hit rate 1.2% among 360,000 | AID 652154;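 active = mean replicate inhibition at least 60% with every replicate also reaching 60%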;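 also: luciferase light reporting Pax8 driven TPO promoter activity; plate controls were median of neutral control wells for no effect and mitoxantrone controls for full effect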
# PfHsp90 set2: reduces growth (ATP signal) of yeast expressing P. falciparum Hsp90; S. cerevisiae expressing PfHsp90, BacTiter-Glo ATP, 48 h; yeast lacking PDR1 and PDR3 efflux regulators; inhibition, % at 9.4 µM; hit rate 0.32% among 310,000; AID 504621;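 active = every replicate shows inhibition above about 80%, whatever the replicate mean, limit read from the data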;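 also: 0% = DMSO neutral controls and 100% = 20 µM radicicol positive controls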
# Arr AP2 block: blocks beta-arrestin peptide binding to AP2 adaptin | FITC-arrestin peptide / GST-AP2 beads, flow cytometry; AP2 beta2 appendage carries R879A mutation | inhibition, % at 10 µM | hit rate 0.31% among 340,000;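 active = inhibition above a set limit, near 3 SD of compounds lacking own fluorescence, cut at about 54% in these data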;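 also: plate controls were DMSO wells for no effect and 5 µM unlabelled arrestin peptide for full effect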
#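 System: GST-tagged AP2 beta2-adaptin appendage (R879A) on 4 µm glutathione beads / Reagent: FITC-arrestin peptide, 50 nM / Detection: HyperCyt-sampled flow cytometry, FL1 channel, ex 488/em 535 nm / Timing: 12 min plus 1 h, RT / Buffer or medium: PBS plus Tween 20 (0.05%) and BSA (0.1%)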
# Env fusion inh: inhibitors of HIV Env-mediated cell fusion. HeLa-JRFL Env/CEM21 cell fusion, luciferase. inhibition, % at 12.3 µM. hit rate 1.1% among 360,000. AID 651610;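 active = mean replicate inhibition score of at least 50 and every replicate individually at or above 50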;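 also: 0% = plate neutral controls and 100% = maraviroc near 300 nM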
# The depositor's hits bear a star; ? = inconclusive; nt = no result given; [ ] = remark or other dose.
SMILES,Rtt109 Vps75,Glyco luc inh,PAX8 reporter,PfHsp90 set2,Arr AP2 block,Env fusion inh
COc1ccc(S(=O)(=O)Nc2ccc3c(c2)CC(=O)N([C@H](C)CO)C[C@H](C)[C@H](CN(C)S(=O)(=O)c2ccc(C)cc2)O3)cc1,nt,nt,-5,nt,nt,99*[16.7 µM]
O=C1N(c2ccccc2)C[C@@H]2C[C@@H](c3cc4ccccc4o3)N3CCC[C@@]123,1,-18,98*,8,17,76*
C[C@@H]1CCCCO[C@H](CN(C)Cc2ccccc2)[C@H](C)CN([C@H](C)CO)C(=O)c2cc(NC(=O)Nc3ccc(C(F)(F)F)cc3)ccc2O1,nt,nt,107*,nt,nt,?
CCn1ccnc1CNC(=O)CC1C(=O)NCCN1Cc1ccccc1F (stereo not drawn),12,0,0,-50,-12,-9
O=C(COc1ccccc1Cl)NCCC1=CCCCC1,1,-2,11,-12,-7,10
CC(=O)OC1CC2C(C)(C)C(=O)C=CC2(C)C2CCC3(C)C(c4ccoc4)OC(=O)C4OC43C12C (stereo not drawn),nt,-3,nt,nt,nt,nt
CCc1ccc(-c2nnn(CCC#N)n2)cc1,-20,-3,-40,3,-9,0
CC(C)NC(=O)N(C)C[C@H]1Oc2c(NC(=O)Nc3ccc4c(c3)OCO4)cccc2C(=O)N([C@H](C)CO)C[C@H]1C,nt,nt,3,nt,nt,17[16.7 µM]
C[C@H]1CN([C@@H](C)CO)C(=O)c2cc(NC(=O)C3CCCCC3)ccc2O[C@@H]1CN(C)Cc1ccncc1,nt,nt,-3,nt,nt,55*[16.7 µM]
C[C@@H]1CCCCO[C@H](CN(C)Cc2ccc(C(F)(F)F)cc2)[C@H](C)CN([C@H](C)CO)C(=O)c2cc(NC(=O)Cc3ccccc3)ccc2O1,nt,nt,83*,nt,nt,57*[16.7 µM]
COc1ccc(NC(=O)N(C)C[C@H]2OCCCC[C@H](C)Oc3ccc(NS(=O)(=O)c4ccccc4)cc3C(=O)N([C@@H](C)CO)C[C@H]2C)cc1,nt,nt,-13,nt,nt,nt
CO[C@H]1CN(C)C(=O)c2cc(NC(=O)c3ccc(F)cc3)ccc2OC[C@H](C)N(C(=O)CN(C)C)C[C@@H]1C,nt,nt,-10,nt,nt,62*[16.7 µM]
C[C@@H]1CN([C@@H](C)CO)C(=O)c2cc(NC(=O)Nc3ccc4c(c3)OCO4)ccc2O[C@@H](C)CCCCO[C@H]1CN(C)Cc1ccncc1,nt,nt,1,nt,nt,20[16.7 µM]
C[C@H]1CCCCO[C@@H](CN(C)C(=O)NC2CCCCC2)[C@@H](C)CN([C@@H](C)CO)C(=O)c2cc(NC(=O)CCC(F)(F)F)ccc2O1,nt,nt,5,nt,nt,-86[16.7 µM]
Cc1nc(CN(C)c2ncnc3ccc(-c4ccc5c(c4)OCO5)cc23)cs1,nt,-13,66*,nt,nt,-20
CCOc1ccc(C(=O)/C=C/c2ccc(OC)c(OC)c2)cc1,-3,14,7,-40,6,6
CCCCC(=O)NC(c1ccccc1OC)c1ccc2cccnc2c1O (stereo not drawn),nt,-12,88*,106*,3,-22
CCCN1[C@@H]2c3ccc(-c4ccccc4)c(=O)n3C[C@@H]2[C@@H](CO)[C@@H]1C(=O)NCC1CC1,nt,nt,6,nt,nt,nt
O=C(COC(=O)c1cccc(S(=O)(=O)N2CCOCC2)c1)NCc1ccccc1,-2,-1,-1,-4,31,68*
C[C@H]1CCCCO[C@@H](CN(C)C)[C@@H](C)CN([C@@H](C)CO)C(=O)c2cc(NC(=O)CCCN(C)C)ccc2O1,nt,nt,-9,nt,nt,3[16.7 µM]
COC(=O)[C@]1(C)CCC[C@@]2(C)C3CC[C@@]4(C)C[C@]3(CCC21)CC(=O)N4 (stereo partly drawn),-8,0,6,nt,25,15
Oc1ccc2ccccc2c1CN1CC2CCC(CC2)C1,6,-4,84*,0,-2,?
Cc1cccc(C(=O)NNC(=O)c2ccccc2)c1,-6,0,-31,-14,-21,4
CCOC(=O)CSc1nc2ccccc2c(=O)n1CC1COc2ccccc2O1 (stereo not drawn),-6,-1,nt,8,-2,65*
C[C@@H]1CCCCO[C@H](CN(C)Cc2ccc(C(=O)Nc3ccccc3N)cc2)[C@@H](C)CN([C@@H](C)CO)C(=O)c2cc(NS(=O)(=O)c3ccc(Cl)cc3)ccc2O1,nt,nt,89*,nt,nt,-19[16.7 µM]
SMILES,Rtt109 Vps75,Glyco luc inh,PAX8 reporter,PfHsp90 set2,Arr AP2 block,Env fusion inh
COc1ccc(S(=O)(=O)N2CCCCCC2)cc1NC(=O)c1ccccc1,-1,-3,8,-4,6,20
Cc1ccc(N(C(=O)c2cc3ccccc3oc2=O)C2C=CS(=O)(=O)C2)cc1 (stereo not drawn),6,0,77*,-15,1,nt
Cc1ccc2nc(-c3ccc4c(c3)OCCO4)cn2c1,2,-19,87*,-6,13,34
C[C@H](CO)N1C[C@H](C)[C@H](CN(C)Cc2ccccc2)OCCCC[C@H](C)Oc2ccc(NC(=O)Nc3ccc(F)cc3)cc2C1=O,nt,nt,33,nt,nt,56*[16.7 µM]
O=C1C2C3C=CC(C3)C2C(=O)N1CN(Cc1ccccc1)CN1C(=O)C2C3C=CC(C3)C2C1=O (stereo not drawn),2,0,4,113*,-4,-93
C[C@@H]1CN([C@H](C)CO)C(=O)c2cc(NC(=O)Nc3cccc4ccccc34)ccc2O[C@@H]1CN(C)Cc1ccc(C(F)(F)F)cc1,nt,nt,nt,nt,nt,74*[16.7 µM]
Cc1ccc(Cn2c(SCC(=O)NCc3ccco3)nc3ccsc3c2=O)cc1,-1,1,nt,5,1,71*
C[C@@H]1CN([C@H](C)CO)C(=O)c2cc(-c3ccccc3)cnc2O[C@H]1CN(C)C(=O)c1ccccn1,nt,nt,nt,nt,nt,18[16.7 µM]
Cc1noc(C)c1NC(=O)N(C)C[C@@H]1Oc2c(NC(=O)CCCCCC(=O)Nc3ccccc3N)cccc2C(=O)N([C@@H](C)CO)C[C@H]1C,nt,nt,11,nt,nt,nt
C[C@@H]1CCCCO[C@H](CN(C)Cc2ccc3c(c2)OCO3)[C@H](C)CN([C@H](C)CO)C(=O)c2cc(NC(=O)C3CCCCC3)ccc2O1,nt,nt,-1,nt,nt,5[16.7 µM]
COCC(=O)N1[C@H](CO)[C@@H]2c3ccccc3N(C(=O)Nc3ccccc3F)C[C@@H]21,nt,nt,-63,nt,nt,nt
COc1ccc(CN(C)C[C@H]2OCCCC[C@@H](C)Oc3ccc(NC(=O)Nc4ccc(C(F)(F)F)cc4)cc3C(=O)N([C@H](C)CO)C[C@@H]2C)cc1,nt,nt,2,nt,nt,11[16.7 µM]
O=C(N/N=C/c1ccccc1)c1n[nH]c2c1CCCC2,3,-8,-15,2,39,-57
C[C@@H]1CN([C@H](C)CO)C(=O)c2cc(NC(=O)CCCCCC(=O)Nc3ccccc3N)ccc2O[C@@H](C)CCCCO[C@H]1CN(C)Cc1ccc(Cl)c(Cl)c1,nt,nt,80*,nt,nt,nt
CCOc1cc(/C=N/NC(=O)c2ccc(CN3CCOCC3)cc2)ccc1OCc1ccccc1,0,2,0,23,8,56*
CCCN(C)C[C@H]1Oc2cc(C3=CCCC3)ccc2S(=O)(=O)N([C@@H](C)CO)C[C@@H]1C,nt,nt,nt,nt,nt,-10[16.7 µM]
C[C@H](CO)N1C[C@H](C)[C@H](CN(C)Cc2ccccc2)OCCCC[C@H](C)Oc2ccc(NC(=O)Nc3ccc(C(F)(F)F)cc3)cc2C1=O,nt,nt,115*,nt,nt,66*[16.7 µM]
C[C@@H]1CCCCO[C@H](CN(C)Cc2ccc(C(F)(F)F)cc2)[C@@H](C)CN([C@H](C)CO)C(=O)c2cc(NC(=O)Nc3ccc4c(c3)OCO4)ccc2O1,nt,nt,1,nt,nt,-1[16.7 µM]
CN(C)C(=O)c1ccc(-c2ccc([C@H]3[C@@H](CO)N4C(=O)CN(C(=O)C5CCCC5)C[C@H]34)cc2)cc1,nt,nt,-14,nt,nt,nt
CC(=NNC(=S)N1CCN(c2ccccn2)CC1)c1ccccn1,2,6,-30,0,41,-5
Cc1noc(C)c1S(=O)(=O)Nc1ccc2c(c1)C(=O)N([C@H](C)CO)C[C@H](C)[C@H](CN(C)C(=O)Nc1ccc(C(F)(F)F)cc1)OCCCC[C@H](C)O2,nt,nt,68*,nt,nt,18[16.7 µM]
